An excerpt weighted towards active compounds, which were near 2.3% of everything screened.
TRPC6 inhibitor: inhibitors of mouse TRPC6 channel; Q61143; B-score at 10 µM; HEK293-TRPC6, membrane potential dye, ACh-evoked depolarization; stronger effect = lower value; hit rate 1.1% among 310,000; AID 2553;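 active = B-score under library mean minus 3 SD, initial fluorescence not abnormally high, positive integrated signal ratio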;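 note: B-score derived from integrated fluorescence ratio over the kinetic read; more negative B-score means stronger inhibition of depolarization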
TRPC4 agonist: opens the mouse TRPC4 cation channel. Q9QUQ5. HEK293 TRPC4beta/mu-opioid, Fluo4 calcium fluorescence; stronger effect = higher value. B-score at 10 µM. hit rate 0.49% among 310,000. AID 2237;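 active = B-score above 5 SD of library B-scores, and initial fluorescence ratio not above library mean plus 5 SD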;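 note: positive B-score marks a calcium rise read as TRPC4 activation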
Target sequence (Q9QUQ5 whole entry, looked up): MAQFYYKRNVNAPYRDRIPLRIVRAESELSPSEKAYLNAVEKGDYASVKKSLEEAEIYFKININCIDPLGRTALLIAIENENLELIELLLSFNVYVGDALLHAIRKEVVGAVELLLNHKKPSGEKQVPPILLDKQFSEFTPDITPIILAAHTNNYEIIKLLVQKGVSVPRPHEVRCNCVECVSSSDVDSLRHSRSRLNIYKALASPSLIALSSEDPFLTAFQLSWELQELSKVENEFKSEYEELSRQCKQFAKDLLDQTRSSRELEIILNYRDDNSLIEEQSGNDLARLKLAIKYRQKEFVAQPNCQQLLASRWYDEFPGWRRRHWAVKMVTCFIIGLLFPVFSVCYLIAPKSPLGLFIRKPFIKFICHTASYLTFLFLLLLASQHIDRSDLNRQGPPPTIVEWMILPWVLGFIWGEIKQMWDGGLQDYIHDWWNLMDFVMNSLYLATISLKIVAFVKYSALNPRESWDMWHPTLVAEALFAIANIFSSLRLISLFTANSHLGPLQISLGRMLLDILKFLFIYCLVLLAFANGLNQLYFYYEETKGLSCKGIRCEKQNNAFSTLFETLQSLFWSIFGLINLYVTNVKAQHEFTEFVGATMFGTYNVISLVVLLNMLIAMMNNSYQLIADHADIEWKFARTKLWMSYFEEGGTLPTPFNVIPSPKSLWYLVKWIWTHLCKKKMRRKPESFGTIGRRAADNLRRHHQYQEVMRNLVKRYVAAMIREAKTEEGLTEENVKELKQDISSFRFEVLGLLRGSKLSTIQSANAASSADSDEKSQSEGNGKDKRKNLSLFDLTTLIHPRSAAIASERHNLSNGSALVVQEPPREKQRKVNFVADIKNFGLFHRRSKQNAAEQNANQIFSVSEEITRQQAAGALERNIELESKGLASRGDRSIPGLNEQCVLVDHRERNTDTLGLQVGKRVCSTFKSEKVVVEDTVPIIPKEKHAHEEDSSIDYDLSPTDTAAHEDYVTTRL
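Incubation: 45 min room-temperature Fluo4 loading, 110 s read / System: HEK293 cells stably co-expressing mouse TRPC4beta and mu-opioid receptor / Signal: Fluo4 fluorescence, kinetic / Control set: buffer (low) and maximal DAMGO (high) / Measure: integrated baseline-normalised fluorescence ratio, converted to per-well B score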
TRPC6 activator: activates the mouse TRPC6 cation channel | B-score at 10 µM | HEK293-TRPC6 membrane potential dye fluorescence; stronger effect = higher value | Q61143 | AID 2550 | hit rate 0.13% among 310,000;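 active = B-score of the integrated fluorescence ratio above library mean plus 3 SD, and starting fluorescence ratio within library mean plus 5 SD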;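 note: higher score means more depolarization so channel activation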
TRPC4 PAM: allosteric potentiators of mouse TRPC4 channel; Q9QUQ5; HEK293 TRPC4beta/mu-opioid, DAMGO EC20, Fluo-4 Ca2+ flux; stronger effect = higher value; B-score at 10 µM; hit rate 0.42% among 310,000;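 active = B-score of calcium response area above 5 SD of library B-scores, with initial fluorescence ratio within 5 SD of library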;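 note: B-score of integrated fluorescence ratio over time as area under calcium response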
TRPC4 block: TRPC4 (mouse) channel inhibition; AID 2247; B-score at 10 µM; hit rate 0.39% among 300,000; Q9QUQ5; HEK293 TRPC4beta/mu-opioid, DAMGO-evoked Fluo4 calcium flux; stronger effect = lower value;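 active = B-score over 3 SD under the library average, no early fluorescence shift, positive overall ratio signal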
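Signal: kinetic Fluo4 fluorescence imaging of calcium influx. Material: stable TRPC4beta/mu-opioid receptor HEK293 cells. Probe or stimulus: DAMGO in two steps, submaximal then maximal.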
* = called active by the depositor; i = inactive; . = not tested or not shown.

SMILES	TRPC6 inhibitor	TRPC4 agonist	TRPC6 activator	TRPC4 PAM	TRPC4 block
CN1CCN(CC(O)Cn2c3ccccc3c3ccccc32)CC1 (configuration not stated)	i	i	i	i	i
Cc1ccccc1NC(=O)CN1CCN(C)CC1	i	i	i	i	i
CC1CCc2sc3ncnc(N4CCOCC4)c3c2C1 (configuration not stated)	i	i	i	i	-6*
CCCN(C(=O)CSCc1ccc(Cl)cc1)c1c(N)n(Cc2ccccc2)c(=O)[nH]c1=O	i	i	i	i	i
CCOC(=O)N1CCC(NC(=O)c2cccc3c2C(=O)N(c2ccc(OC)cc2)C3)CC1	-7.8*	i	i	i	i
CCC/C=N/NC(=O)C1COc2ccccc2O1 (configuration not stated)	i	i	i	i	i
Nc1cc(=O)nc(SCC(=O)N2CCN(c3ccccc3)CC2)n1-c1ccccc1	i	i	i	i	i
Cc1ncsc1CCOC(=O)C12CC3CC(CC(C3)C1)C2	i	i	i	i	-7*
O=S1(=O)CCC(SCc2nc3sccn3c2Br)C1 (configuration not stated)	i	i	i	i	i
O=C(Nc1cc(F)ccc1F)N1CCN(c2ccnc3cc(Cl)ccc23)CC1	i	i	i	i	i
COc1cc(S(=O)(=O)NCc2ccccc2)ccc1Br	i	i	i	i	i
C/C(CC(=O)NC(C)(C)C)=N\NC(=O)COc1ccc(C)cc1Br	i	i	i	11*	i
CC(C)CCn1c(N2CCN(c3cccc(Cl)c3)CC2)nc2c1c(=O)[nH]c(=O)n2C	i	i	i	16*	i
c1ccc(Cn2nnnc2C(c2cccnc2)N2CCN(C3CCCCC3)CC2)cc1 (configuration not stated)	i	103*	i	i	i
CCCC(=O)Nc1ccccc1NC(=O)c1ccc(OC(C)=O)cc1	i	i	i	i	i
O=C(Nc1cccc(Cl)c1)N1CCN2C(=O)c3ccccc3C12c1ccccc1 (configuration not stated)	i	i	i	i	-6*
CC(NCCCOc1cccc2ccccc12)c1ccccc1 (configuration not stated)	i	69*	i	i	i
Cc1ccc(Sc2ccc(CO)cc2[N+](=O)[O-])cc1	i	i	i	i	-7*
C/C(=N\NC(=O)COc1ccc(C)cc1C(C)C)c1ccc(-n2ccnc2)cc1	i	i	i	28*	i
Cc1cccc(N/C(N)=N/c2nc(C)cc(C)n2)c1	i	i	i	i	i
COc1ccc(CN2CCNC(=O)C2CC(=O)NC2CCCC2)c(C)c1C (configuration not stated)	i	i	i	i	-6*
O=c1c2c3c(sc2nc(NCCO)n1-c1ccccc1)CCCC3	i	i	i	i	i
Cc1ccc(C2=NC(C(F)(F)F)(C(F)(F)F)c3c(n(-c4ccc(F)cc4)c(=O)[nH]c3=O)N2)cc1	i	i	i	12*	i
O=C(NNC(=O)C1CCN(S(=O)(=O)c2ccc(Cl)cc2)CC1)c1ccccc1O	i	i	i	i	i
CCN(C(=O)CSc1nnc(CNc2cccc(OC)c2)n1C1CCCCC1)C1CCS(=O)(=O)C1 (configuration not stated)	i	i	i	i	i
SMILES	TRPC6 inhibitor	TRPC4 agonist	TRPC6 activator	TRPC4 PAM	TRPC4 block
c1ccc2c3c([nH]c2c1)CCNC3	i	i	i	24*	i
Cc1ccccc1C(=O)OC1CCCN(C)C1 (configuration not stated)	i	i	i	14*	i
COC(=O)C(C(=O)OC)C(C)C(C(=O)OC)C(=O)OC	i	i	i	i	i
CNCC(=O)N1CCN(c2ncc(C(F)(F)F)cc2Cl)CC1	i	189*	i	i	i
Cc1cccc(Cl)c1OCCCCn1ccnc1	i	77*	i	i	.
CCOC(=O)Cc1csc(NC(=O)C(CC(C)C)NC(=O)C2CCCCC2)n1 (configuration not stated)	i	i	i	i	i
CC(=O)C1CCN(Cc2ccccc2)CC1	i	i	i	i	i
Cc1cc(C)nc(/N=C(\N)Nc2ccc(S(=O)(=O)Nc3nccc(C)n3)cc2)n1	i	i	i	i	i
Cc1cc(Br)cc2c(C(=O)NCC3CCCO3)cc(-c3cccs3)nc12 (configuration not stated)	i	i	i	i	i
CC(C)c1ccc(NC(=O)c2cc([N+](=O)[O-])ccc2N2CCOCC2)cc1	i	i	i	i	i
C/C(N)=C(\C#N)C(=O)NCc1ccccn1	i	i	i	i	i
CCC(C)C(=O)Nn1c(C2CC2)nc2cc(OC)c(OC)cc2c1=O (configuration not stated)	i	i	i	i	i
CCOC(=O)N1CCN(C(=O)/C(=C/c2cccs2)NC(=O)c2ccc(OC)c(OC)c2)CC1	i	i	i	i	i
Cc1ccc(Sc2cc(C(=O)NCCN(C)C)c3ccccc3n2)cc1	i	203*	i	i	i
NC(N)=NCCCC(NC(=O)c1ccccc1)C(=O)Nc1ccc([N+](=O)[O-])cc1 (configuration not stated)	i	123*	i	i	i
c1ccc(Nc2nc(NCc3ccco3)c3ccccc3n2)cc1	i	i	i	i	i
Cc1ccc(S(=O)(=O)N(Cc2ccc(F)cc2)Cc2ccco2)cc1	i	i	i	i	i
CCN1C(=O)/C(=C/N2CCc3ccccc32)SC1=S	i	i	i	i	i
CC[C@@H](C(=O)[C@@H](C)[C@@H](O)[C@H](C)CCc1ccc(C)c(O)c1C(=O)O)[C@H]1O[C@](CC)([C@H]2CC[C@](O)(CC)[C@H](C)O2)C[C@@H]1C	i	160*	i	i	i
O=C(NC1CCCCC1)N1CCN(C(c2ccccc2)c2ccccc2)CC1	i	i	i	i	-6*
COc1ccc(C)cc1N(C(=O)c1ccccc1F)c1nc2ccccc2s1	i	i	i	i	-6*
Cc1ccc(C)n1-c1ncc(Br)cn1	i	i	i	21*	i
CC(=O)N1CCN(c2nc(CC(C)C)c3c(c2C#N)CCC3)CC1	i	i	i	i	i
OC(CC#CCN1CCCCC1)(c1ccccc1)c1ccccc1	i	i	i	i	i

Screening results as filed in PubChem.
